Laboratory results taken from ChEMBL document CHEMBL3045285, “Synthesis and insecticidal activities of novel anthranilic diamides containing modified N-pyridylpyrazoles” (2010).

Assays:
Assay type in all cases: functional
Mythimna separata [1] = assay: Insecticidal activity against fourth-instar larval stage of Mythimna separata (Oriental armyworm) in compound pretreated Zea mays L. Tangyu 10 leaves assessed as mortality at 20 mg/l at 25 +/-1 degC after 2 days
Outline: (§1)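 Greenhouse-reared fourth-instar oriental armyworm larvae. Corn (Tangyu 10) leaves laid on moist filter paper in Petri dishes, sprayed with test solution (200 mg/L solution diluted in distilled water), then air-dried. Ten larvae per dish. Held at 25 ± 1 °C; mortality scored dead/alive 2 days post-treatment. Triplicate treatments, Abbott-corrected, 0–100 scale.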

Mythimna separata [2] = assay: Insecticidal activity against fourth-instar larval stage of Mythimna separata (Oriental armyworm) in compound pretreated Zea mays L. Tangyu 10 leaves assessed as mortality at 50 mg/l at 25 +/-1 degC after 2 days; outline: as §1
Mythimna separata [3] = assay: Insecticidal activity against fourth-instar larval stage of Mythimna separata (Oriental armyworm) in compound pretreated Zea mays L. Tangyu 10 leaves assessed as mortality at 100 mg/l at 25 +/-1 degC after 2 days; outline: as §1
Mythimna separata [4] = assay: Insecticidal activity against fourth-instar larval stage of Mythimna separata (Oriental armyworm) in compound pretreated Zea mays L. Tangyu 10 leaves assessed as mortality at 200 mg/l at 25 +/-1 degC after 2 days; outline: as §1

Row | SMILES | mortality at 20 µg/mL (Mythimna separata [1]) | mortality at 50 µg/mL (Mythimna separata [2]) | mortality at 100 µg/mL (Mythimna separata [3]) | mortality at 200 µg/mL (Mythimna separata [4])
1 | CNC(=O)c1cc(Cl)cc(C)c1NC(=O)c1cc(C(=O)NCc2ccccc2)nn1-c1ncccc1Cl | 20% | 100% | 100% | 100%
2 | CNC(=O)c1cc(Cl)cc(C)c1NC(=O)c1cc(CO)nn1-c1ncccc1Cl | 60% | 100% | 100% | 100%
3 | CNC(=O)c1cc(C(=O)Nc2c(C)cc(Cl)cc2C(=O)NC)n(-c2ncccc2Cl)n1 | – | – | 60% | 100%
4 | CNC(=O)c1cc(Cl)cc(C)c1NC(=O)c1cc(C=O)nn1-c1ncccc1Cl | – | – | 40% | 100%
5 | CNC(=O)c1cc(C(=O)Nc2c(C)cc(Cl)cc2C(=O)NCc2ccccc2)n(-c2ncccc2Cl)n1 | – | – | 60% | 100%
6 | CCCCOC(=O)c1cc(C(=O)Nc2c(C)cc(Cl)cc2C(=O)NC)n(-c2ncccc2Cl)n1 | – | – | – | 80%
7 | CCOC(=O)c1cc(C(=O)Nc2c(C)cc(Cl)cc2C(=O)NC(C)(C)C)n(-c2ncccc2Cl)n1 | – | 70% | 100% | 100%
8 | CNC(=O)c1cc(C(=O)Nc2c(C)cc(Cl)cc2C(=O)NC(C)C)n(-c2ncccc2Cl)n1 | – | – | 60% | 100%
9 | CNC(=O)c1cc(C(=O)Nc2c(C)cc(Cl)cc2C(=O)NOC)n(-c2ncccc2Cl)n1 | – | – | – | 0%
10 | CCOC(=O)c1cc(C(=O)Nc2c(C)cc(Cl)cc2C(=O)NC)n(-c2ncccc2Cl)n1 | – | – | – | 80%
11 | CCCNC(=O)c1cccc(C)c1NC(=O)c1cc(C(=O)OCC)nn1-c1ncccc1Cl | – | 60% | 100% | 100%
12 | CCOC(=O)c1cc(C(=O)Nc2c(C)cc(Cl)cc2C(=O)NCc2ccccc2)n(-c2ncccc2Cl)n1 | – | – | – | 20%
13 | CNC(=O)c1cc(Cl)cc(C)c1NC(=O)c1cc(C(=O)NC2CCCCC2)nn1-c1ncccc1Cl | – | – | – | 0%
14 | CCOC(=O)c1cc(C(=O)Nc2c(C)cc(Cl)cc2C(=O)NOC)n(-c2ncccc2Cl)n1 | – | – | – | 50%
15 | CNC(=O)c1cc(Cl)cc(C)c1NC(=O)c1cc(CNS(C)(=O)=O)nn1-c1ncccc1Cl | – | – | 60% | 100%
16 | CNC(=O)c1cc(Cl)cc(C)c1NC(=O)c1cc(CNC(=O)c2ccccc2)nn1-c1ncccc1Cl | – | – | – | 20%
17 | CCOC(=O)c1cc(C(=O)Nc2c(C)cc(Cl)cc2C(=O)NC2CC2)n(-c2ncccc2Cl)n1 | – | 80% | 100% | 100%
18 | CNC(=O)c1cc(Cl)cc(C)c1NC(=O)c1cc(C(=O)OC2CCCCC2)nn1-c1ncccc1Cl | – | – | 40% | 100%
19 | CCCCNC(=O)c1cc(Cl)cc(C)c1NC(=O)c1cc(C(=O)NC)nn1-c1ncccc1Cl | – | – | 20% | 100%
20 | CNC(=O)c1cc(Cl)cc(C)c1NC(=O)c1cc(C(=O)OCc2ccccc2)nn1-c1ncccc1Cl | – | – | 40% | 100%
21 | CONC(=O)c1cc(Cl)cc(C)c1NC(=O)c1cc(COC(C)=O)nn1-c1ncccc1Cl | – | – | 0% | 100%
22 | CNC(=O)c1cc(Cl)cc(C)c1NC(=O)c1cc(C(=O)OC(C)C)nn1-c1ncccc1Cl | – | – | – | 80%
23 | CNC(=O)c1cccc(C)c1NC(=O)c1cc(COC(C)=O)nn1-c1ncccc1Cl | – | – | 60% | 100%
24 | CCOC(=O)c1cc(C(=O)Nc2c(C)cc(Cl)cc2C(=O)NC(C)C)n(-c2ncccc2Cl)n1 | – | – | – | 70%
25 | CCOC(=O)c1cc(C(=O)Nc2c(C)cccc2C(=O)NC(C)C)n(-c2ncccc2Cl)n1 | – | 60% | 100% | 100%
26 | CNC(=O)c1cc(Cl)cc(C)c1NC(=O)c1cc(CN)nn1-c1ncccc1Cl | – | – | – | 20%
